# Reference: ChEMBL document CHEMBL3407466, “Discovery of an oral respiratory syncytial virus (RSV) fusion inhibitor (GS-5806) and clinical proof of concept in a human RSV challenge study” (J Med Chem, 2015)
# Assays:
# [1] = Lipophilicity, log D of the compound by chromatography; format: physicochemical
# [2] = Oral bioavailability in beagle dog at 4 mg/kg; format: ADME, organism-based, Canis lupus familiaris; details: in vivo
# Lung = test: Drug uptake in lung tissue of Sprague-Dawley rat at 1 mg/kg, iv relative to plasma level; format: ADME, organism-based; design: dose 1 mg/kg, route intravenous; details: in vivo
# [3] = Terminal half life in po dosed beagle dog; format: ADME, organism-based, Canis lupus familiaris; details: in vivo, read-out: beta t1/2 (converted)
# [4] = Drug uptake in bovine lung relative to plasma level; format: ADME, Bos taurus; details: cattle
# [5] = Oral bioavailability in cynomolgus monkey at 4 mg/kg; format: ADME, organism-based, Macaca fascicularis; details: in vivo
# [6] = Terminal half life in po dosed cynomolgus monkey; format: ADME, organism-based, Macaca fascicularis; details: in vivo, read-out: beta t1/2 (converted)
# [7] = Volume of distribution at steady state in cynomolgus monkey; format: ADME, organism-based, Macaca fascicularis; details: in vivo, read-out: Vdss
# [8] = Oral bioavailability in Sprague-Dawley rat at 4 mg/kg; format: ADME, organism-based; details: in vivo
# Method in brief: (§1)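 IV parameters were taken from a 1 mg/kg dose given as a 30 min infusion.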
# [9] = Ratio of AUC (0 to 12 hrs) in epithelial lining fluid to AUC (0 to 12 hrs) in plasma of Sprague-Dawley rat at 1 mg/kg, iv; format: ADME, organism-based; design: dose 1 mg/kg, route intravenous
# [10] = Clearance in cynomolgus monkey at 1 mg/kg, iv administered as infusion over 30 mins; format: ADME, organism-based, Macaca fascicularis; design: dose 1 mg/kg, route intravenous; details: in vivo
# [11] = Terminal half life in po dosed Sprague-Dawley rat; format: ADME, organism-based; details: in vivo, read-out: beta t1/2 (converted)
# [12] = Terminal half life in po dosed human; format: ADME, organism-based; details: in vivo, read-out: beta t1/2 (converted)
# Plasma [13] = test: Drug uptake in epithelial lining fluid of Sprague-Dawley rat at 1 mg/kg, iv relative to plasma level; format: ADME, organism-based; design: dose 1 mg/kg, route intravenous; details: in vivo
# [14] = Clearance in Sprague-Dawley rat at 1 mg/kg, iv administered as infusion over 30 mins; format: ADME, organism-based; design: dose 1 mg/kg, route intravenous; details: in vivo; method in brief: as §1
# [15] = Clearance in beagle dog at 1 mg/kg, iv administered as infusion over 30 mins; format: ADME, organism-based, Canis lupus familiaris; design: dose 1 mg/kg, route intravenous; details: in vivo
# [16] = Ratio of AUC (0 to 12 hrs) in lung to AUC (0 to 12 hrs) in plasma of Sprague-Dawley rat at 1 mg/kg, iv; format: ADME, organism-based; design: dose 1 mg/kg, route intravenous
# [17] = Volume of distribution at steady state in Sprague-Dawley rat; format: ADME, organism-based; details: in vivo, read-out: Vdss
# Plasma [18] = test: Drug uptake in dog lung relative to plasma level; format: ADME, Canis lupus familiaris
# [19] = Volume of distribution at steady state in beagle dog; format: ADME, organism-based, Canis lupus familiaris; details: in vivo, read-out: Vdss
chromatographic logD [1],Compound,other results
3.3,Cc1cn2nc([C@@H]3CCCCN3C(=O)c3cc(Cl)ccc3NS(C)(=O)=O)cc2nc1N1CC(C#N)C1,
2,Cc1cn2nc([C@@H]3CCCCN3C(=O)c3cc(Cl)ccc3NS(C)(=O)=O)cc2nc1N1CC[C@H](N)C1 [PRESATOVIR],bioavailability [2]: 130%; Drug uptake (Lung): Not Active; half-life [3]: 8.9 h; Drug uptake [4]: Active; bioavailability [5]: 60%; half-life [6]: 10 h; Vd [7]: 4.95 L/kg; bioavailability [8]: 46%; Kp [9]: 10; clearance [10]: 6 mL/min/kg; half-life [11]: 3.4 h; half-life [12]: 35 h; Drug uptake (Plasma [13]): Not Active; clearance [14]: 32.2 mL/min/kg; clearance [15]: 3.83 mL/min/kg; Kp [16]: 26; Vd [17]: 9.75 L/kg; Drug uptake (Plasma [18]): Active; Vd [19]: 2.91 L/kg
4.1,Cc1ccc(NS(C)(=O)=O)c(C(=O)N2CCCC[C@H]2c2cc3nc(C4CC4)c(C)cn3n2)c1,
4.2,Cc1cn2nc([C@@H]3CCCCN3C(=O)c3cc(Cl)ccc3NS(C)(=O)=O)cc2nc1N1CCC(F)(F)C1,
2.8,CNc1c(C)c(C)nc2cc([C@@H]3CCCCN3C(=O)c3cc(C)ccc3NS(C)(=O)=O)nn12,
3.7,Cc1cn2nc([C@@H]3CCCCN3C(=O)c3cc(Cl)ccc3NS(C)(=O)=O)cc2nc1N1CC(F)C1,
1.9,Cc1[nH]c2cc([C@@H]3CCCCN3C(=O)c3cc(Cl)ccc3NS(C)(=O)=O)nn2c(=O)c1C,
1.1,Cc1[nH]c2cc([C@@H]3CCCCN3C(=O)c3ccccc3N(C)S(C)(=O)=O)nn2c(=O)c1C,
1.8,Cc1[nH]c2cc([C@@H]3CCCCN3C(=O)c3c(Cl)cccc3NS(C)(=O)=O)nn2c(=O)c1C,
1.3,COC(=O)Nc1ccccc1C(=O)N1CCCC[C@H]1c1cc2[nH]c(C)c(C)c(=O)n2n1,
2,Cc1cn2nc([C@@H]3CCCCN3C(=O)c3cc(Cl)ccc3NS(C)(=O)=O)cc2nc1N1CC[C@@H](N)C1,
1.4,Cc1[nH]c2cc([C@@H]3CCCCN3C(=O)c3ccccc3N)nn2c(=O)c1C,
2.7,Cc1cn2nc([C@@H]3CCCCN3C(=O)c3cc(Cl)ccc3NS(C)(=O)=O)cc2nc1N1CC(O)C1,bioavailability [8]: 42%
3.7,Cc1ccc(NS(C)(=O)=O)c(C(=O)N2CCCC[C@H]2c2cc3nc(C4CC4)ccn3n2)c1,
3.1,Cc1ccc(NS(C)(=O)=O)c(C(=O)N2CCCC[C@H]2c2cc3nc(C)c(C)c(C)n3n2)c1,bioavailability [8]: 26%
4.4,Cc1cn2nc([C@@H]3CCCCN3C(=O)c3cc(Cl)ccc3NS(C)(=O)=O)cc2nc1N1CCCC1,
2.6,CNc1c(C)c(C)nc2cc([C@@H]3CCCCN3C(=O)c3ccccc3NS(C)(=O)=O)nn12,
1.3,Cc1[nH]c2cc([C@@H]3CCCCN3C(=O)c3ccccc3NS(C)(=O)=O)nn2c(=O)c1C,bioavailability [8]: 1.5%
2.9,Cc1cn2nc([C@@H]3CCCCN3C(=O)c3cc(Cl)ccc3NS(C)(=O)=O)cc2nc1N1CC[C@H](O)C1,
3.8,Cc1cn2nc([C@@H]3CCCCN3C(=O)c3cc(Cl)ccc3NS(C)(=O)=O)cc2nc1N1CCC1,

chromatographic logD [1],Compound,other results
1.4,Cc1[nH]c2cc([C@@H]3CCCCN3C(=O)c3cc(F)ccc3NS(C)(=O)=O)nn2c(=O)c1C,
2.1,Cc1cn2nc([C@@H]3CCCCN3C(=O)c3cc(Cl)ccc3NS(C)(=O)=O)cc2nc1N1CC(N)C1,bioavailability [8]: 67%
1.1,Cc1[nH]c2cc([C@@H]3CCCCN3C(=O)c3ccccc3O)nn2c(=O)c1C,
3.6,Cc1cn2nc([C@@H]3CCCCN3C(=O)c3cc(Cl)ccc3NS(C)(=O)=O)cc2nc1N1CC[C@H](C#N)C1,
3.5,Cc1ccc(NS(C)(=O)=O)c(C(=O)N2CCCC[C@H]2c2cc3nc(C4CC4)cc(C)n3n2)c1,bioavailability [8]: 42%
1.6,Cc1[nH]c2cc([C@@H]3CCCCN3C(=O)c3ccccc3NS(=O)(=O)C3CC3)nn2c(=O)c1C,
1.7,Cc1ccc(NS(C)(=O)=O)c(C(=O)N2CCCC[C@H]2c2cc3[nH]c(C)c(C)c(=O)n3n2)c1,
1.9,Cc1[nH]c2cc([C@@H]3CCCCN3C(=O)c3cc(C(F)(F)F)ccc3NS(C)(=O)=O)nn2c(=O)c1C,
3.7,Cc1cn2nc([C@@H]3CCCCN3C(=O)c3cc(Cl)ccc3NS(C)(=O)=O)cc2nc1N1CC[C@@H](C#N)C1,
2,Cc1[nH]c2cc([C@@H]3CCCCN3C(=O)c3cc(Br)ccc3NS(C)(=O)=O)nn2c(=O)c1C,
2.8,Cc1cn2nc([C@@H]3CCCCN3C(=O)c3cc(Cl)ccc3NS(C)(=O)=O)cc2nc1N1CC[C@@H](O)C1,bioavailability [8]: 71%
0.88,CC(=O)Nc1ccccc1C(=O)N1CCCC[C@H]1c1cc2[nH]c(C)c(C)c(=O)n2n1,
2.6,Cc1[nH]c2cc([C@@H]3CCCCN3C(=O)c3cc(-c4ccccc4)ccc3NS(C)(=O)=O)nn2c(=O)c1C,
2.7,Cc1nc2cc([C@@H]3CCCCN3C(=O)c3ccccc3NS(C)(=O)=O)nn2c(C)c1C,
1.5,Cc1[nH]c2cc([C@@H]3CCCCN3C(=O)c3ccc(F)cc3NS(C)(=O)=O)nn2c(=O)c1C,
1.4,Cc1[nH]c2cc([C@@H]3CCCCN3C(=O)c3ccccc3)nn2c(=O)c1C,
3.1,Cc1ccc(NS(C)(=O)=O)c(C(=O)N2CCCC[C@H]2c2cc3nc(C)c(C)cn3n2)c1,bioavailability [8]: 86%
1.3,Cc1[nH]c2cc([C@@H]3CCCCN3C(=O)c3cccc(F)c3NS(C)(=O)=O)nn2c(=O)c1C,
3,Cc1cn2nc([C@@H]3CCCCN3C(=O)c3ccccc3NS(C)(=O)=O)cc2nc1C,bioavailability [8]: 18%
2.7,Cc1ccc(NS(C)(=O)=O)c(C(=O)N2CCCC[C@H]2c2cc3nc(C)cc(C)n3n2)c1,
